In ChEMBL document CHEMBL1154971, “Synthesis and evaluation of opioid receptor-binding affinity of elaeocarpenine and its analogs” (Bioorg Med Chem Lett, 2010):

Columns and labels:
Mu-type opioid receptor = Mu-type opioid receptor (Homo sapiens, UniProt P35372); assay: Displacement of [3H]DAMGO from human mu opioid receptor expressed in HEK293 cells; format: cell-based
In short: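 Radioligand competition binding against [³H]DAMGO on human μ-opioid receptor in transfected HEK-293 cells; affinity derived from displacement of the tritiated ligand.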

[1] = biological target: Kappa-type opioid receptor (Rattus norvegicus, UniProt P34975); assay: Displacement of [3H]U69593 from rat kappa opioid receptor expressed in CHO cells
Kappa-type opioid receptor, sequence (P34975 whole entry): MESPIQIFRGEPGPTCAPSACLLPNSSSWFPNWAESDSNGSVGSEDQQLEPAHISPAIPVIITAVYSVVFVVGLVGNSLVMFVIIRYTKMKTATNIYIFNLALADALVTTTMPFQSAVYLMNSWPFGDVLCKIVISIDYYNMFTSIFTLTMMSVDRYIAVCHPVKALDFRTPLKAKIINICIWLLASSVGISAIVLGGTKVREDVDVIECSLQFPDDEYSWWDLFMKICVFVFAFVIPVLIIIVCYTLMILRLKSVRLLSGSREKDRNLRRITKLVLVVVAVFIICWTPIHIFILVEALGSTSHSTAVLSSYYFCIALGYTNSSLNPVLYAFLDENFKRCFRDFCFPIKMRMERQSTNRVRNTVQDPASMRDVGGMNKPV

[2] = biological target: Delta-type opioid receptor (Homo sapiens, UniProt P41143); assay: Displacement of [3H]DADLE from human delta opioid receptor expressed in CHO cells
Delta-type opioid receptor, sequence (P41143 whole entry): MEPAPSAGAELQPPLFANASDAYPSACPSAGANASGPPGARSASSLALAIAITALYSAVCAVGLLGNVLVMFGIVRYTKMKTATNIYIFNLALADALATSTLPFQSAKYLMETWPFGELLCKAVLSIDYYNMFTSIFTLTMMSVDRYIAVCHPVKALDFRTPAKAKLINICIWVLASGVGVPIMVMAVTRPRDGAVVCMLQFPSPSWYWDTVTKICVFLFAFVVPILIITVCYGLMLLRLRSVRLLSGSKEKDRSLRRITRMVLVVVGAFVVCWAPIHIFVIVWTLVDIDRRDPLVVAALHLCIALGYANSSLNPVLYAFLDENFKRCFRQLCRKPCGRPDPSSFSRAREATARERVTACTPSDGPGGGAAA

Mu-type opioid receptor, sequence (P35372 whole entry): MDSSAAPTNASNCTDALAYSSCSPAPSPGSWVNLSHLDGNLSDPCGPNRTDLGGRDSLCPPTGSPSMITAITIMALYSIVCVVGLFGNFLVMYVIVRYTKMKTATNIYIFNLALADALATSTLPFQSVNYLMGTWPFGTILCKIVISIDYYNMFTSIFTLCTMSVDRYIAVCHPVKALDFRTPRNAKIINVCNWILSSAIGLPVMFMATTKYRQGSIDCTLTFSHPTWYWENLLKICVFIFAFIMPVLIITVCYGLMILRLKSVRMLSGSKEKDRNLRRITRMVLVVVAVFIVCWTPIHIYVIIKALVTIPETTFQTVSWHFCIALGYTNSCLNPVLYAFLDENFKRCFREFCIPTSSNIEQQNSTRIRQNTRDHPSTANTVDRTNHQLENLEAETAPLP

SMILES	Ki (Mu-type opioid receptor) [µM]	Ki [1] [µM]	Ki [2] [µM]
Cc1cccc(O)c1C(=O)C1=CCCN2CCC[C@@H]12	45	24	94
COc1cccc(C)c1C(=O)C1=CCCN2CCC[C@@H]12	> 200	20	> 200
O=C(C1=CCCN2CCC[C@@H]12)c1ccccc1O	49	83	> 200
Cc1cccc(O)c1C(=O)C1=CCCCN2CCC[C@@H]12	13	–	> 200
Cc1cccc(O)c1C(=O)C1=CCN2CCC[C@@H]12	3.2	35	> 200
Cc1cccc(O)c1C(=O)C1=CCCN2CCC[C@H]12 [ELAEOCARPENINE]	18	12	14
